The values that follow come from ChEMBL document CHEMBL1141705, “Optimization of a series of multi-isoform PI3 kinase inhibitors” (Bioorg Med Chem Lett, 2008).

A word on the logD: it is the decadic logarithm of the distribution of all forms, ionised or not, between an organic phase and buffer at a given pH. Read a low logD as a more hydrophilic compound. The term AUC denotes concentration integrated over time. Low readings indicate low exposure, high ones high exposure. What is called Cmax is the highest concentration seen after dosing.

A short description of data set [1]: Distribution coefficient, log D of the compound. The class given is physicochemical. To be noted: octanol/water. The essentials:
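logD was determined experimentally at pH 7.4.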

The nature of data set [2]: AUC in Han/Wistar rat at 3 mg/kg, po. To be noted: plasma. Also on record: dose 3 mg/kg, route oral. The class given is ADME, organism-based. An outline of the steps:
(§1)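 Han-Wistar rats received a single oral dose of 3 mg/kg. Plasma Cmax is reported in ng/mL and AUC in ng h/mL.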

A short description of data set [3]: Cmax in Han/Wistar rat at 3 mg/kg, po. The class given is ADME, organism-based. On the set-up: dose 3 mg/kg, route oral. To be noted: in vivo. An outline of the steps: as §1

In data set [1], `Cn1ncc(-c2ccc3c(c2)N(c2nc4c(s2)C(=O)NC(C)(C)C4)CCO3)c1N` had a log distribution coefficient (logD) of 1.98.
The same measure, in the same setting: the figure for `Cc1ccc(-c2ccc3c(c2)N(c2nc4c(s2)C(=O)NC(C)(C)C4)CCO3)nn1` is 2.32; for `COc1ccc(-c2ccc3c(c2)N(c2nc4c(s2)C(=O)NC(C)(C)C4)CCO3)nn1` it is 0.22.
The same measure, in the same setting: next, `Cc1cc(C)c(Nc2ccc3c(c2)N(c2nc4c(s2)C(=O)NC(C)(C)C4)CCO3)nn1`: 1.97; `CN1CCN(c2ccc(-c3ccc4c(c3)N(c3nc5c(s3)C(=O)NC(C)(C)C5)CCO4)nn2)CC1`: 1.75.
Still for that read-out and setting: the figure for `CC1(C)Cc2nc(N3CCOc4ccc(Nc5ccc(N6CCNCC6)nn5)cc43)sc2C(=O)N1` is 0.6; for `Cc1nn(C)c(C)c1-c1ccc2c(c1)N(c1nc3c(s1)C(=O)NC(C)(C)C3)CCO2` it is 3.23.
`Cn1cc(-c2ccc3c(c2)N(c2nc4c(s2)C(=O)NC(C)(C)C4)CCO3)cn1` showed a logD in data set [1] of 2.63.
On the same count and under the same terms, the figure for `Cc1n[nH]c(C)c1-c1ccc2c(c1)N(c1nc3c(s1)C(=O)NC(C)(C)C3)CCO2` is 3.04; for `COc1ccc(Nc2ccc3c(c2)N(c2nc4c(s2)C(=O)NC(C)(C)C4)CCO3)nn1` it is 2.74; for `CC1(C)Cc2nc(N3CCOc4ccc(-c5cnn(Cc6cccnc6)c5)cc43)sc2C(=O)N1` it is 2.94.
The same measure, in the same setting: the figure for `CC1(C)Cc2nc(N3CCOc4ccc(Nc5ccc(-c6ccccc6)nn5)cc43)sc2C(=O)N1` is 3.72.
In data set [2], `CC1(C)Cc2nc(N3CCOc4ccc(-c5ccc(N)nn5)cc43)sc2C(=O)N1` came in with an AUC of 78 ng·h/mL. In addition, in data set [3], the highest concentration (Cmax) is 14 ng/mL. The molecule also came in with a pH-dependent lipophilicity (logD) in data set [1] of 1.94.
The like results for `CCn1nc(C)c(-c2ccc3c(c2)N(c2nc4c(s2)C(=O)NC(C)(C)C4)CCO3)c1C` were, in that order, 591 ng·h/mL, 139 ng/mL and 3.57.
The like results for `Cc1ccc(Nc2ccc3c(c2)N(c2nc4c(s2)C(=O)NC(C)(C)C4)CCO3)nn1` were, in that order, 345 ng·h/mL, 105 ng/mL and 2.39.
Turning to `Cc1nn(CC(C)(C)O)c(C)c1-c1ccc2c(c1)N(c1nc3c(s1)C(=O)NC(C)(C)C3)CCO2`, the logD in data set [1] is 2.3.
In the case of `Cc1nn(CCCN)cc1-c1ccc2c(c1)N(c1nc3c(s1)C(=O)NC(C)(C)C3)CCO2`, in data set [1], the logD stood at 0.38.
Still for that read-out and setting: next, `CC1(C)Cc2nc(N3CCOc4ccc(-c5ccc(N6CCNCC6)nn5)cc43)sc2C(=O)N1`: 2.45; `CCn1cc(-c2ccc3c(c2)N(c2nc4c(s2)C(=O)NC(C)(C)C4)CCO3)cn1`: 2.73.
Still for that read-out and setting: the figure for `CC1(C)Cc2nc(N3CCOc4ccc(-c5cnn(CCN)c5)cc43)sc2C(=O)N1` is 1.16.
`CN1CCN(c2ccc(Nc3ccc4c(c3)N(c3nc5c(s3)C(=O)NC(C)(C)C5)CCO4)nn2)CC1` showed a logD in data set [1] of 1.76.
`COC[C@H](O)Cn1cc(-c2ccc3c(c2)N(c2nc4c(s2)C(=O)NC(C)(C)C4)CCO3)cn1` registered an exposure (AUC) in data set [2] of 807 ng·h/mL. In data set [3], this molecule had a Cmax of 187 ng/mL.
`CC1(C)Cc2nc(N3CCOc4ccc(-c5cn[nH]c5)cc43)sc2C(=O)N1`: the logD in data set [1] turned out to be 2.68.
For the molecule `CC(C)(O)Cn1cc(-c2ccc3c(c2)N(c2nc4c(s2)C(=O)NC(C)(C)C4)CCO3)cn1`, in data set [2], the area under the curve (AUC) came out at 1000 ng·h/mL. In addition, the highest concentration (Cmax) in data set [3] is 195 ng/mL. The log distribution coefficient (logD) in data set [1] turned out to be 2.74.
For the molecule `CN(C)c1ccc(-c2ccc3c(c2)N(c2nc4c(s2)C(=O)NC(C)(C)C4)CCO3)nn1`, the logD in data set [1] worked out at 2.61.
Still for that read-out and setting: the figure for `Cc1nn(C)cc1-c1ccc2c(c1)N(c1nc3c(s1)C(=O)NC(C)(C)C3)CCO2` is 3.
For `CC1(C)Cc2nc(N3CCOc4ccc(-c5cnn(Cc6ccccc6)c5)cc43)sc2C(=O)N1`, the AUC in data set [2] is 455 ng·h/mL. The Cmax in data set [3] came out at 103 ng/mL. The same molecule showed a log distribution coefficient (logD) in data set [1] of 3.91.
The like results for `COCC(O)Cn1cc(-c2ccc3c(c2)N(c2nc4c(s2)C(=O)NC(C)(C)C4)CCO3)cn1` (stereo unspecified) were, in that order, 495 ng·h/mL, 159 ng/mL and 2.19.
